Bioassay records as filed in PubChem BioAssay.
Only some compounds are listed: those with a hit (about 2.6% of all), similar ones and a draw of the others.
S100A4 MyoIIA – blocks human S100A4 binding to myosin IIA peptide; hit rate 0.14% among 360,000; inhibition, % at 10.7 µM; AID 652163; P26447; S100A4/TAMRA-MyoIIA peptide fluorescence polarization;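 active = mean inhibition of at least 70% across replicates, with every replicate also reaching that level; inconclusive = mean inhibition reaches 70% but some replicates fall short; inactive = mean inhibition below 70%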
Target sequence (P26447 whole entry, looked up): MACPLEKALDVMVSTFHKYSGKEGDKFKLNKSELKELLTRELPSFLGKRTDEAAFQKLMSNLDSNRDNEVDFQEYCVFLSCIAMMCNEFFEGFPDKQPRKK
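Material: S100A4 monomer protein / Buffer or medium: 50 mM HEPES pH 7.2, 10 mM CaCl2, 100 mM KCl / Times: 5 min incubation before reading / Benchmarks: neutral control DMSO, positive control TFP / Reagent: labelled myosin peptide probe, 5 nM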
Vif inh – HIV Vif inhibition. HEK293T cells, Vif self-association by quenched fluorescence, imaging, 24 h. inhibition, % at 7.49 µM. hit rate 0.35% among 340,000. AID 602346; in the data active = inhibition above about 50%, passing the limit was not always enough; inconclusive = no clear call, values can overlap the other calls; inactive = below about 31%
Ecoli rRNA inh – inhibits bacterial ribosomal RNA function over humanized ribosomes; E. coli WT GFP vs humanized-ribosome RFP mutants, fluorescence, 24 h; active compounds read low; DMSO median 0, no signal -100; GFP signal change (wild-type ribosome), % (no concentration beside the values); hit rate 1.6% among 350,000; AID 720706;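 active = significant combined selectivity score with lowered wild-type GFP, culture density cut under 30%, mutant RFP and density less affected; inactive = any of these conditions unmet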
FN deposition inh – fibronectin deposition inhibition. AH1F fibroblasts, Alexa488-fibronectin deposition fluorescence, overnight. inhibition, % at 12.6 µM. hit rate 0.086% among 350,000. AID 743247;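 active = mean inhibition across replicates of 30% or more, regardless of how many single replicates reach that level; inconclusive = mean under 30% yet at least half of replicates reach 30%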
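Material: AH1F fibroblast monolayer depositing Alexa488-labelled fibronectin into matrix / Amount: 10000 AH1F cells per well / Signal: fluorescence 485/525 nm / Medium: DMEM, 2% serum / Compound: single dose, pinned / Incubation: 1 h cell adhesion before compound, then overnight fibronectin incubation / Reagent: Alexa488-FN, 24 nM final / Read-out: inhibition of fibronectin deposition signal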
miR122 inh – blocks miR-122 activity in Huh7 sensor cells; Huh7 miR-122 Renilla luciferase sensor, 48 h; neutral wells = 0, positive control = 100; activation (reporter increase), % at 12.5 µM; hit rate 0.3% among 340,000; AID 602342;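 active = mean replicate activation score at least 90 and every replicate individually at or above 90; inconclusive = only one of the two criteria met; inactive = neither criterion met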;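 note: higher luciferase means less miR-122 activity so hits act as miR-122 inhibitors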
HIV Env fusion – blocks HIV Env-driven cell-cell fusion. HeLa-JRFL Env/CEM21 cell fusion, luciferase. inhibition, % at 12.3 µM. hit rate 1.1% among 360,000;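 active = mean replicate inhibition score of at least 50 and every replicate individually at or above 50; inconclusive = only one of the two criteria met; inactive = mean below 50 and not all replicates reaching 50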
Numbers stand for hits; . = inactive; ? = inconclusive; / = no result shown; + = active, no number; ! = not active in a repeat; [ ] = remark or other dose.

SMILES	S100A4 MyoIIA	Vif inh	Ecoli rRNA inh	FN deposition inh	miR122 inh	HIV Env fusion
O=C1C=C(O)c2cccc(O)c2C1=O	.	.	/	/	.	/
CCN(CCCNC(=O)C1CCC(=O)N1Cc1ccc(C)cc1)c1cccc(C)c1 (stereo not given)	.	51.5	.	/	/	/
C[C@@H]1CN([C@@H](C)CO)C(=O)Cc2cc(NS(=O)(=O)c3ccc(Cl)cc3)ccc2O[C@H]1CN(C)S(C)(=O)=O	.	/	.	/	.	.
COCCCN1C(=O)C(CC(=O)NCc2cccc3ccccc23)CC(C(=O)N2CCOCC2)=C1C (stereo not given)	.	66.8	.	.	.	?
CC1CCCC(NC(=O)CN2C(=O)COc3ccccc32)C1C (stereo not given)	.	.	.	.	.	.
COc1ccc(NC(=O)Nc2ccc3c(c2)C(=O)N([C@H](C)CO)C[C@H](C)[C@H](CN(C)C(=O)Nc2ccc4c(c2)OCO4)OCCCC[C@H](C)O3)cc1	.	/	.	/	.	.
COc1ccccc1NC(=O)N1C[C@@H]2[C@H](c3ccccc31)[C@@H](CO)N2C(=O)c1ccccc1	.	/	.	/	.	/
O=C(O)c1c2c(nc3ccc(S(=O)(=O)N4CCC(C(=O)NCc5ccccc5)CC4)cc13)CCCC2	.	/	.	.	.	.
CCN(CC)CCn1c(SCC(=O)Nc2cccc(OC)c2)nc2c(sc3ccccc32)c1=O	.	.	-21	.	/	.
COc1cccc(S(=O)(=O)N[C@H]2C=C[C@H](CC(=O)NCc3ccccc3)O[C@@H]2CO)c1	.	/	.	/	/	.
CCCN1[C@@H]2c3ccc(-c4ccc(F)cc4)c(=O)n3C[C@@H]2[C@@H](CO)[C@@H]1C(=O)OC	.	/	.	/	.	/
CO[C@@H]1CN(C)C(=O)c2cc(NS(=O)(=O)Cc3ccccc3)ccc2OC[C@@H](C)NC[C@H]1C	.	/	.	.	/	.
COC(=O)c1c(NC(=O)CN2CCC3(O)CCCCC3C2c2ccc(F)cc2)sc(C)c1C (stereo not given)	/	.	/	.	.	.
O=S(=O)(NCCc1csc(-c2cccnc2)n1)c1ccc(Cl)s1	.	.	.	.	.	122
C[C@H](CO)N1C[C@H](C)[C@@H](CN(C)Cc2ccc(-c3ccccc3)cc2)Oc2c(NC(=O)c3ccc(-c4nccs4)cc3)cccc2C1=O	.	/	.	/	.	.
O=C(c1ccccn1)N1CC(=O)N2[C@@H](CO)[C@H](c3ccc(C#Cc4ccccc4)cc3)[C@@H]2C1	.	/	.	/	/	/
O=C(N[C@@H]1C=C[C@@H](CC(=O)N2CCc3ccccc3C2)O[C@H]1CO)C1CCOCC1	.	/	.	/	/	/
Nc1c(S(=O)(=O)c2cccs2)c2nc3ccccc3nc2n1CCc1ccccc1	/	/	/	.	/	81.4
COc1ccc(S(=O)(=O)N(C)C[C@@H]2Oc3cc(Br)ccc3S(=O)(=O)N([C@H](C)CO)C[C@@H]2C)cc1	.	.	.	.	.	57!
Cc1nnc2ccc(-c3ccc(NS(=O)(=O)c4ccc(Cl)s4)cc3)nn12	.	92.8	.	.	.	.
Nc1nc(SCC(=O)Nc2cccc(Oc3ccccc3)c2)n[nH]1	.	.	-23.9	/	/	.
COc1ccc(C(NC(=O)CNC(C)=O)C(=O)Nc2ccc3c(c2)OCCO3)cc1 (stereo not given)	/	51	/	/	.	/
CCC(=O)Nc1ccc2c(c1)C(=O)N(C)[C@H]1CC[C@H](CC(=O)Nc3ccc(C(C)C)cc3)O[C@@H]1CO2	.	/	.	.	.	.
C[C@H](CO)N1C[C@H](C)[C@@H](CN(C)Cc2ccc(-c3ccccc3)cc2)Oc2ccc(NC(=O)Nc3ccccc3)cc2C1=O	.	/	.	/	.	.
CSc1cccc(NC(=S)N(CCCN2CCC(C)CC2)Cc2cccs2)c1	.	.	-19.0	.	.	.
SMILES	S100A4 MyoIIA	Vif inh	Ecoli rRNA inh	FN deposition inh	miR122 inh	HIV Env fusion
CCOC(=O)c1c(CSc2ccc(C)cc2)n(C)c2cc(Br)c(O)c(CN(C)C)c12	.	.	.	.	.	87
N=c1c2c(n(Cc3ccc(F)cc3)c3c1CCC3)CCCC2	.	/	-31	.	/	.
Cc1ccc(-n2nnnc2SCC(=O)c2c(N)n(CC(C)C)c(=O)n(C)c2=O)cc1	/	.	/	/	.	58.9
C[C@@H]1CN([C@@H](C)CO)C(=O)c2cc(NC(=O)Nc3ccccc3)ccc2O[C@H]1CN(C)Cc1ccc(C(=O)O)cc1	.	/	.	/	.	/
O=C(COn1nnc2ccc(C(F)(F)F)cc21)Nc1c(Cl)cccc1Cl	.	.	-25	.	/	.
Cc1ccc(S(=O)(=O)N(C)C[C@@H]2Oc3ccc(NS(=O)(=O)c4cccs4)cc3CC(=O)N([C@H](C)CO)C[C@H]2C)cc1	.	/	.	/	.	.
CO[C@H]1CN(C)C(=O)c2ccc(NC(=O)C3CCCCC3)cc2OC[C@@H](C)N(Cc2nccs2)C[C@@H]1C	130	/	.	.	.	/
COc1ccc(/C=C/C(=O)N2CCN(c3ccccn3)CC2)cc1	.	.	-23	.	.	.
O=C(CSc1cccc[n+]1[O-])Nc1cccc(Oc2ccccc2)c1	.	.	.	.	.	.
Cn1c(C(=O)NCCCN2CCN(c3ccccc3F)CC2)cc2c(=O)[nH]c3ccccc3c21	/	.	/	/	.	94
CCN(CC)c1ccc(NC(=O)COc2ccccc2C#N)cc1S(=O)(=O)Nc1ccccc1OC	.	.	.	.	287.5	.
CC(C)(C)NC(=O)C(c1ccccc1)N(Cc1cccs1)C(=O)c1csnn1 (stereo not given)	/	.	/	.	.	72
Cc1cccc2nc(COc3ccc4ccccc4c3Br)cn12	.	.	-26.9	.	/	.
C[C@@H]1CN([C@@H](C)CO)C(=O)c2cc(NC(=O)Nc3ccccc3)ccc2O[C@@H](C)CCCCO[C@@H]1CN(C)C(=O)CCCN(C)C	.	/	.	.	.	.
CC(C)C[C@@H](C(=O)O)N(Cc1cccc(CN([C@@H](CC(C)C)C(=O)O)S(C)(=O)=O)c1)S(C)(=O)=O	.	/	.	.	.	61
